Test results taken from ChEMBL document CHEMBL3244174, “Synthesis and biological activity of some new furan quaternary salts” (J Med Chem, 1977).
Converted amounts (≈) assume the structure as drawn.

Columns and labels:
Candida albicans = experiment: Antifungal activity against Candida albicans SKF 2270 assessed as growth inhibition by agar dilution method; assay type: functional
Cryptococcus neoformans = experiment: Antifungal activity against Cryptococcus neoformans 103 assessed as growth inhibition by agar dilution method; assay type: functional
[1] = test system: Trichophyton mentagrophytes; experiment: Antifungal activity against Trichophyton mentagrophytes A-280 USPHS assessed as growth inhibition by agar dilution method; assay type: functional
Trichophyton rubrum = experiment: Antifungal activity against Trichophyton rubrum 252 CSTM assessed as growth inhibition by agar dilution method; assay type: functional
Microsporum canis = experiment: Antifungal activity against Microsporum canis VM-200 USPHS assessed as growth inhibition by agar dilution method; assay type: functional
Nannizzia gypsea = experiment: Antifungal activity against Microsporum gypseum 153 CSTM assessed as growth inhibition by agar dilution method; assay type: functional
Histoplasma capsulatum = experiment: Antifungal activity against Histoplasma capsulatum RNSH Hi-70 1/2 assessed as growth inhibition by agar dilution method; assay type: functional
Staphylococcus aureus = experiment: Antibacterial activity against Staphylococcus aureus ATCC 6538 assessed as growth inhibition after 24 hrs by dilution tube method; assay type: functional; conditions: ATCC 6538, 24 h
Method in brief: (§1)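 Broth tube dilution in Tryptone Soya Broth, duplicate tubes at each concentration. MIC (μg/ml) was the highest dilution preventing visible growth. Nitrofurantoin run under the same conditions.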

Enterococcus faecalis = experiment: Antibacterial activity against Streptococcus faecalis ATCC 10541 assessed as growth inhibition after 24 hrs by dilution tube method; assay type: functional; conditions: ATCC 10541, 24 h; method in brief: as §1
Pseudomonas aeruginosa = experiment: Antibacterial activity against Pseudomonas aeruginosa ATCC 10145 assessed as growth inhibition after 24 hrs by dilution tube method; assay type: functional; conditions: ATCC 10145, 24 h; method in brief: as §1
Klebsiella pneumoniae = experiment: Antibacterial activity against Klebsiella pneumoniae ATCC 10031 assessed as growth inhibition after 24 hrs by dilution tube method; assay type: functional; conditions: ATCC 10031, 24 h; method in brief: as §1
Salmonella typhi = experiment: Antibacterial activity against Salmonella typhi 115 assessed as growth inhibition after 24 hrs by dilution tube method; assay type: functional, Salmonella enterica subsp. enterica serovar Typhi; conditions: Salmonella enterica, 115, 24 h
Method in brief: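 Dilution tube method in Tryptone Soya Broth; MIC (μg/ml) taken as highest dilution preventing visible growth; duplicates at every concentration; nitrofurantoin reference run under same conditions.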

[2] = test system: Agrobacterium tumefaciens; experiment: Antibacterial activity against Agrobacterium tumefaciens NRRL B-36 assessed as growth inhibition after 24 hrs by dilution tube method; assay type: functional; conditions: NRRL B-36, 24 h; method in brief: as §1
Escherichia coli = experiment: Antibacterial activity against Escherichia coli 114 assessed as growth inhibition after 24 hrs by dilution tube method; assay type: functional; conditions: Escherichia coli, 114, 24 h; method in brief: as §1
[3] = test system: Mycobacterium tuberculosis; experiment: Antibacterial activity against Mycobacterium tuberculosis H37Rv assessed as growth inhibition by serial dilution method; assay type: functional
Method in brief: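 M. tuberculosis H37Rv maintained on Lowenstein–Jensen medium; tested in Youman's medium by serial dilution.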

Compound	MIC (Candida albicans)	MIC (Cryptococcus neoformans)	MIC [1]	MIC (Trichophyton rubrum)	MIC (Microsporum canis)	MIC (Nannizzia gypsea)	MIC (Histoplasma capsulatum)	MIC (Staphylococcus aureus)	MIC (Enterococcus faecalis)	MIC (Pseudomonas aeruginosa)	MIC (Klebsiella pneumoniae)	MIC (Salmonella typhi)	MIC [2]	MIC (Escherichia coli)	MIC [3]
Cc1cc(OCCC[N+](C)(C)Cc2ccc(Br)o2)c(C(C)C)cc1Cl.[Br-]	> 200 µg/mL	50 µg/mL	> 200 µg/mL	100 µg/mL	100 µg/mL	> 200 µg/mL	100 µg/mL	10 µg/mL	10 µg/mL	4 µg/mL	7.5 µg/mL	100 µg/mL	25 µg/mL	> 200 µg/mL	10 µg/mL
C[N+](C)(CCCCCCCOc1c(Br)cc(Br)cc1Br)Cc1ccc(Br)o1.[Br-]	> 200 µg/mL	5 µg/mL	> 200 µg/mL	> 200 µg/mL	> 200 µg/mL	> 200 µg/mL	> 200 µg/mL	3 µg/mL	4 µg/mL	2 µg/mL	2 µg/mL	> 200 µg/mL	7.5 µg/mL	> 200 µg/mL	25 µg/mL
Cc1ccc(C[N+](C)(C)CCOc2c(Br)cc(Br)cc2Br)o1.[Br-]	> 200 µg/mL	50 µg/mL	> 200 µg/mL	> 200 µg/mL	> 200 µg/mL	> 200 µg/mL	> 200 µg/mL	50 µg/mL	50 µg/mL	25 µg/mL	50 µg/mL	> 200 µg/mL	100 µg/mL	> 200 µg/mL	25 µg/mL
C[N+](C)(CCCCCOc1ccc(Cl)cc1Cl)Cc1ccc(Br)o1.[Br-]	> 200 µg/mL	50 µg/mL	> 200 µg/mL	> 200 µg/mL	50 µg/mL	> 200 µg/mL	100 µg/mL	25 µg/mL	50 µg/mL	10 µg/mL	25 µg/mL	> 200 µg/mL	50 µg/mL	> 200 µg/mL	–
Cc1ccc(C[N+](C)(C)CCCCCOc2c(Br)cc(Br)cc2Br)o1.[Br-]	> 200 µg/mL	25 µg/mL	> 200 µg/mL	> 200 µg/mL	> 200 µg/mL	> 200 µg/mL	100 µg/mL	7.5 µg/mL	25 µg/mL	5 µg/mL	5 µg/mL	100 µg/mL	25 µg/mL	> 200 µg/mL	5 µg/mL
Cc1ccc(C[N+](C)(C)CCCCOc2cc(C)c(Cl)cc2C(C)C)o1.[Br-]	50 µg/mL	25 µg/mL	50 µg/mL	> 200 µg/mL	25 µg/mL	> 200 µg/mL	100 µg/mL	25 µg/mL	25 µg/mL	5 µg/mL	5 µg/mL	100 µg/mL	50 µg/mL	> 200 µg/mL	10 µg/mL
O=C1CN(/N=C/c2ccc([N+](=O)[O-])o2)C(=O)N1 [NITROFURANTOIN]	–	–	–	–	–	–	–	25 µg/mL (≈ 105 µM)	100 µg/mL (≈ 420 µM)	2.5 µg/mL (≈ 10.5 µM)	5 µg/mL (≈ 21 µM)	25 µg/mL (≈ 105 µM)	25 µg/mL (≈ 105 µM)	25 µg/mL (≈ 105 µM)	–
C[N+](C)(CCCCOc1ccccc1Cl)Cc1ccc(Br)o1.[Br-]	> 200 µg/mL	> 200 µg/mL	> 200 µg/mL	> 200 µg/mL	> 200 µg/mL	> 200 µg/mL	> 200 µg/mL	100 µg/mL	> 200 µg/mL	100 µg/mL	100 µg/mL	> 200 µg/mL	> 200 µg/mL	> 200 µg/mL	–
C[N+](C)(CCOc1c(Br)cc(Br)cc1Br)Cc1ccc(Br)o1.[Br-]	> 200 µg/mL	50 µg/mL	100 µg/mL	> 200 µg/mL	100 µg/mL	> 200 µg/mL	100 µg/mL	25 µg/mL	25 µg/mL	25 µg/mL	25 µg/mL	> 200 µg/mL	100 µg/mL	> 200 µg/mL	–
C[C@@H]1[C@H](O)[C@@H](C)/C=C/C=C/C=C/C=C/C=C/C=C/C=C/[C@H](O[C@@H]2O[C@H](C)[C@@H](O)[C@H](N)[C@@H]2O)C[C@@H]2O[C@](O)(C[C@@H](O)C[C@@H](O)[C@H](O)CC[C@@H](O)C[C@@H](O)CC(=O)O[C@H]1C)C[C@H](O)[C@H]2C(=O)O [AMPHOTERICIN B]	2.5 µg/mL (≈ 2.71 µM)	–	10 µg/mL (≈ 10.8 µM)	10 µg/mL (≈ 10.8 µM)	5 µg/mL (≈ 5.41 µM)	10 µg/mL (≈ 10.8 µM)	0.5 µg/mL (≈ 0.541 µM)	–	–	–	–	–	–	–	–
C[N+](C)(CCCCOc1ccc(Cl)cc1)Cc1ccc([N+](=O)[O-])o1.[Br-]	> 200 µg/mL	> 200 µg/mL	> 200 µg/mL	> 200 µg/mL	> 200 µg/mL	> 200 µg/mL	> 200 µg/mL	100 µg/mL	> 200 µg/mL	100 µg/mL	100 µg/mL	> 200 µg/mL	> 200 µg/mL	> 200 µg/mL	–
C[N+](C)(CCCCCCCCCCOc1c(Br)cc(Br)cc1Br)Cc1ccc([N+](=O)[O-])o1.[Br-]	> 200 µg/mL	4 µg/mL	–	> 200 µg/mL	> 200 µg/mL	> 200 µg/mL	> 200 µg/mL	2 µg/mL	4 µg/mL	3 µg/mL	4 µg/mL	> 200 µg/mL	10 µg/mL	> 200 µg/mL	7.5 µg/mL
C[N+](C)(CCCCOc1ccc(Cl)cc1)Cc1ccc(Br)o1.[Br-]	> 200 µg/mL	> 200 µg/mL	> 200 µg/mL	> 200 µg/mL	> 200 µg/mL	> 200 µg/mL	> 200 µg/mL	100 µg/mL	100 µg/mL	50 µg/mL	100 µg/mL	100 µg/mL	100 µg/mL	100 µg/mL	–
Cc1cc(OCCCCCCCCCC[N+](C)(C)Cc2ccc([N+](=O)[O-])o2)c(C(C)C)cc1Cl.Cc1ccc(S(=O)(=O)[O-])cc1	> 200 µg/mL	100 µg/mL	200 µg/mL	> 200 µg/mL	> 200 µg/mL	> 200 µg/mL	> 200 µg/mL	200 µg/mL	100 µg/mL	50 µg/mL	200 µg/mL	> 200 µg/mL	–	> 200 µg/mL	25 µg/mL
Cc1cc(OCCCCCC[N+](C)(C)Cc2ccc([N+](=O)[O-])o2)c(C(C)C)cc1Cl.[Br-]	> 200 µg/mL	25 µg/mL	> 200 µg/mL	200 µg/mL	100 µg/mL	> 200 µg/mL	> 200 µg/mL	> 200 µg/mL	> 200 µg/mL	> 200 µg/mL	> 200 µg/mL	> 200 µg/mL	> 200 µg/mL	> 200 µg/mL	–
Cc1cc(OCCCCCCCCCC[N+](C)(C)Cc2ccc(Br)o2)c(C(C)C)cc1Cl.[Br-]	> 200 µg/mL	100 µg/mL	–	> 200 µg/mL	100 µg/mL	> 200 µg/mL	100 µg/mL	25 µg/mL	50 µg/mL	25 µg/mL	–	> 200 µg/mL	> 200 µg/mL	> 200 µg/mL	–
C[N+](C)(CCCCCOc1ccc(Cl)cc1)Cc1ccc(Br)o1.[Br-]	> 200 µg/mL	> 200 µg/mL	> 200 µg/mL	> 200 µg/mL	100 µg/mL	> 200 µg/mL	> 200 µg/mL	50 µg/mL	100 µg/mL	25 µg/mL	50 µg/mL	> 200 µg/mL	> 200 µg/mL	> 200 µg/mL	–
C[N+](C)(CCCCCOc1ccccc1Cl)Cc1ccc(Br)o1.[Br-]	> 200 µg/mL	> 200 µg/mL	> 200 µg/mL	> 200 µg/mL	> 200 µg/mL	> 200 µg/mL	> 200 µg/mL	50 µg/mL	> 200 µg/mL	50 µg/mL	100 µg/mL	> 200 µg/mL	> 200 µg/mL	> 200 µg/mL	–
C[N+](C)(CCCCOc1ccccc1Cl)Cc1ccc([N+](=O)[O-])o1.[Br-]	> 200 µg/mL	> 200 µg/mL	> 200 µg/mL	> 200 µg/mL	> 200 µg/mL	> 200 µg/mL	> 200 µg/mL	100 µg/mL	> 200 µg/mL	100 µg/mL	100 µg/mL	> 200 µg/mL	> 200 µg/mL	> 200 µg/mL	–
C[N+](C)(CCCCCCCCCCCCOc1c(Br)cc(Br)cc1Br)Cc1ccc([N+](=O)[O-])o1.[Br-]	> 200 µg/mL	200 µg/mL	> 200 µg/mL	> 200 µg/mL	> 200 µg/mL	–	> 200 µg/mL	200 µg/mL	200 µg/mL	50 µg/mL	200 µg/mL	> 200 µg/mL	> 200 µg/mL	–	100 µg/mL
